Reference: article PMC9722545 (Structure (London, England : 1993), 2022)

How the values were obtained:
CDK2 and CDK1 = details: no cyclins present; ref Wood et al., 2019; cited from earlier work
CDK11 Gly223Ala (G223A) = CDK11 Gly223Ala (G223A) (Homo sapiens, UniProt P21127, G579A); assay: ITC binding of OTS964 to CDK11 Gly223Ala
CDK2 Gly11Glu (G11E) = CDK2 Gly11Glu (G11E) (Homo sapiens, UniProt P24941, G11E); assay: ITC binding of OTS964 to CDK2 Gly11Glu
How it was run: (§1)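 Human CDK2 (res. 1–298, wild-type or point mutant) is expressed as a GST-PreScission fusion with yeast CAK1 in E. coli BL21(DE3), then tag-cleaved and gel-filtered, with no cyclin. ITC at 25°C in 25 mM HEPES pH 7.5, 250 mM NaCl, 1 mM DTT, 2.0% DMSO: 2250 μM test compound into 150 μM kinase, 38×1 μL injections 180 s apart.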

CDK2-cyclin A Wild-type = CDK2-cyclin A Wild-type (Homo sapiens, UniProt P24941); assay: ITC binding of OTS964 to CDK2-cyclin A wild-type; details: for Kd: mean ± SD
[1] = molecular target: CDK11 Wild-type (CDK11B residues 72–380) (Homo sapiens, UniProt P21127); assay: ITC binding of OTS964 to CDK11 wild-type
[2] = molecular target: CDK2-cyclin A Phe80Met (F80M) (Homo sapiens, UniProt P24941, F80M); assay: ITC binding of OTS964 to CDK2 Phe80Met-cyclin A
[3] = system: tumor cell lines harbouring FBXW7−/− mutations; details: FBXW7−/− versus FBXW7 wild-type tumor cell lines; ref O’Brien et al. (2022); cited from earlier work
[4] = molecular target: CDK2-cyclin A Gly11Glu (G11E) (Homo sapiens, UniProt P24941, G11E); assay: ITC binding of OTS964 to CDK2 Gly11Glu-cyclin A
CDK2 Ala144Gly (A144G) = CDK2 Ala144Gly (A144G) (Homo sapiens, UniProt P24941, A144G); assay: ITC binding of OTS964 to CDK2 Ala144Gly
How it was run: as §1

CDK11 G223A/E89G/M160F = CDK11 G223A/E89G/M160F (Homo sapiens, UniProt P21127, E445G/G579A/M516F); assay: ITC binding of OTS964 to CDK11 triple mutant
[5] = molecular target: CDK2-cyclin A Ala144Gly (A144G) (Homo sapiens, UniProt P24941, A144G); assay: ITC binding of OTS964 to CDK2 Ala144Gly-cyclin A
CDK11 Met160Phe (M160F) = CDK11 Met160Phe (M160F) (Homo sapiens, UniProt P21127, M516F); assay: ITC binding of OTS964 to CDK11 Met160Phe
CDK11 Gly223Ser = CDK11 Gly223Ser (Homo sapiens, UniProt P21127, G579S); assay: ITC binding of OTS964 to CDK11 Gly223Ser
CDK2 Phe80Met (F80M) = CDK2 Phe80Met (F80M) (Homo sapiens, UniProt P24941, F80M); assay: ITC binding of OTS964 to CDK2 Phe80Met
How it was run: as §1

CDK11 Glu89Gly (E89G) = CDK11 Glu89Gly (E89G) (Homo sapiens, UniProt P21127, E445G); assay: ITC binding of OTS964 to CDK11 Glu89Gly
CDK7 = details: KINOMEscan panel of CDKs; ref Lin et al., 2019; cited from earlier work
CDK2 Wild-type = CDK2 Wild-type (Homo sapiens, UniProt P24941); assay: ITC binding of OTS964 to CDK2 wild-type
How it was run: as §1

other CDKs = details: ref Lin et al., 2019, cited from earlier work
[6] = ITC, CDK2 wild-type with cyclin A
[7] = ITC, CDK2 Phe80Met with cyclin A
[8] = ITC, CDK2 Gly11Glu with cyclin A
[9] = ITC, CDK2 Ala144Gly with cyclin A

Chain of CDK11 Met160Phe (M160F) (P21127 428-736 M516F): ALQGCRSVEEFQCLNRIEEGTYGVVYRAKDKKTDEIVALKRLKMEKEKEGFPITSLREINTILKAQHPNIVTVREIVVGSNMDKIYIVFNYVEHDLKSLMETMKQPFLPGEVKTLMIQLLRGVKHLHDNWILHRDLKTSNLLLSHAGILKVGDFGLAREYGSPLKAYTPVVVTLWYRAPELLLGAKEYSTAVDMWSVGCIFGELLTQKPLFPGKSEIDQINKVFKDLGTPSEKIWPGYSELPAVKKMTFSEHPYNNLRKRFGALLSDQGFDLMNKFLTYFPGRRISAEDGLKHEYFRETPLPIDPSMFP
Chain of CDK11 Gly223Ser (P21127 428-736 G579S): as the sequence (P21127 428-736 M516F) above, with F89M, G152S counted along it
Chain of CDK11 Glu89Gly (E89G) (P21127 428-736 E445G): as the sequence (P21127 428-736 M516F) above, with E18G, F89M counted along it
Chain of CDK11 Gly223Ala (G223A) (P21127 428-736 G579A): as the sequence (P21127 428-736 M516F) above, with F89M, G152A counted along it
Chain of CDK11 Wild-type (CDK11B residues 72–380) (P21127 428-736): as the sequence (P21127 428-736 M516F) above, with F89M counted along it
Chain of CDK11 G223A/E89G/M160F (P21127 428-736 E445G/M516F/G579A): as the sequence (P21127 428-736 M516F) above, with E18G, G152A counted along it

SMILES: Cc1ncc(-c2ccnc(Nc3ccc(S(C)(=O)=O)cc3)n2)n1C(C)C [AZD5438]
- difference in affinity between CDK2 and CDK1 (CDK2 and CDK1): ~ 170 X

SMILES: Cc1cc(O)c(-c2ccc(C(C)CN(C)C)cc2)c2c1[nH]c(=O)c1sccc12 (stereo not drawn) [OTS964]
- Kd (CDK11 Gly223Ala (G223A)): 0.0317 ± 0.0138 µM
- Kd (CDK2 Gly11Glu (G11E)): 6.82 ± 0.53 µM
- N (sites) (CDK2 Gly11Glu (G11E); ITC, 25°C, CDK2 Gly11Glu, no cyclin): 0.866 sites
- ΔH (CDK2 Gly11Glu (G11E); ITC, CDK2 Gly11Glu, no cyclin): -9.45 ± 0.32 kcal/mol
- ΔS (CDK2 Gly11Glu (G11E); ITC, CDK2 Gly11Glu, no cyclin): −8.05 ± 1.23 cal/mol/K
- ΔG (CDK2 Gly11Glu (G11E); ITC, CDK2 Gly11Glu, no cyclin, ΔG = ΔH − TΔS): -7.05 ± 0.05 kcal/mol
- enhancement of binding of CDK2 to OTS964 in the presence versus absence of cyclin A (CDK2-cyclin A Wild-type; ITC KD): 7 fold
- N (sites) (CDK2-cyclin A Wild-type; ITC, 25°C, CDK2 wild-type with cyclin A): 1.00 sites
- ΔH (CDK2-cyclin A Wild-type; [6]): -8.64 ± 1.06 kcal/mol
- ΔS (CDK2-cyclin A Wild-type; [6]): −2.64 ± 2.99 cal/mol/K
- ΔG (CDK2-cyclin A Wild-type; ITC, CDK2 wild-type with cyclin A, ΔG = ΔH − TΔS): -7.85 ± 0.18 kcal/mol
- Kd (CDK2-cyclin A Wild-type; ITC, 25°C, CDK2 wild-type with cyclin A, n=2): 1.82 ± 0.5 µM
- Kd (CDK2-cyclin A Wild-type; ITC, CDK2 in the presence of cyclin A): 1.8 ± 0.5 µM
- Kd [1]: 0.0654 ± 0.018 µM
- Kd [2]: 4.98 ± 0.44 µM
- N (sites) ([2]; ITC, 25°C, CDK2 Phe80Met with cyclin A): 1.28 sites
- ΔH [2, 7]: -9.69 ± 0.08 kcal/mol
- ΔS [2, 7]: −8.23 ± 0.44 cal/mol/K
- ΔG ([2]; ITC, CDK2 Phe80Met with cyclin A, ΔG = ΔH − TΔS): -7.24 ± 0.05 kcal/mol
- sensitivity to OTS964 treatment [3]: more sensitive
- Kd [4]: 0.621 ± 0.016 µM
- N (sites) ([4]; ITC, 25°C, CDK2 Gly11Glu with cyclin A): 1.16 sites
- ΔH [4, 8]: -7.13 ± 0.21 kcal/mol
- ΔS [4, 8]: 4.48 ± 0.76 cal/mol/K
- ΔG ([4]; ITC, CDK2 Gly11Glu with cyclin A, ΔG = ΔH − TΔS): -8.47 ± 0.02 kcal/mol
- Kd (CDK2 Ala144Gly (A144G)): 16 ± 4.6 µM
- N (sites) (CDK2 Ala144Gly (A144G); ITC, 25°C, CDK2 Ala144Gly, no cyclin): 0.554 sites
- ΔH (CDK2 Ala144Gly (A144G); ITC, CDK2 Ala144Gly, no cyclin): -10.6 ± 1.2 kcal/mol
- ΔS (CDK2 Ala144Gly (A144G); ITC, CDK2 Ala144Gly, no cyclin): −13.4 ± 4.5 cal/mol/K
- ΔG (CDK2 Ala144Gly (A144G); ITC, CDK2 Ala144Gly, no cyclin, ΔG = ΔH − TΔS): -6.56 ± 0.17 kcal/mol
- Kd (CDK11 G223A/E89G/M160F): 0.32 ± 0.066 µM
- Kd [5]: 3.03 ± 0.15 µM
- N (sites) ([5]; ITC, 25°C, CDK2 Ala144Gly with cyclin A): 1.04 sites
- ΔH [5, 9]: -6.92 ± 0.01 kcal/mol
- ΔS [5, 9]: 2.04 ± 0.11 cal/mol/K
- ΔG ([5]; ITC, CDK2 Ala144Gly with cyclin A, ΔG = ΔH − TΔS): -7.53 ± 0.03 kcal/mol
- Kd (CDK11 Met160Phe (M160F)): 0.556 ± 0.026 µM
- Kd (CDK11 Gly223Ser): 0.853 ± 0.056 µM
- Kd (CDK2 Phe80Met (F80M)): 32.4 ± 1.9 µM
- N (sites) (CDK2 Phe80Met (F80M); ITC, 25°C, CDK2 Phe80Met, no cyclin): 0.804 sites
- ΔS (CDK2 Phe80Met (F80M); ITC, CDK2 Phe80Met, no cyclin): −19.1 ± 1.1 cal/mol/K
- ΔG (CDK2 Phe80Met (F80M); ITC, CDK2 Phe80Met, no cyclin, ΔG = ΔH − TΔS): 17.5 ± 0.6 kcal/mol
- Kd (CDK11 Glu89Gly (E89G)): 0.0509 ± 0.0033 µM
- more potent against CDK11 than against CDK7 (CDK7): 10 X
- Kd (CDK2 Wild-type): 16.3 ± 1.7 µM
- weaker binding than monomeric CDK11 (CDK2 Wild-type; ITC KD, CDK2 without cyclin vs monomeric CDK11): ~ 250 fold
- N (sites) (CDK2 Wild-type; ITC, 25°C, CDK2 wild-type, no cyclin): 0.704 sites
- ΔH (CDK2 Wild-type; ITC, CDK2 wild-type, no cyclin): -9.12 ± 0.60 kcal/mol
- ΔS (CDK2 Wild-type; ITC, CDK2 wild-type, no cyclin): −8.66 ± 1.80 cal/mol/K
- ΔG (CDK2 Wild-type; ITC, CDK2 wild-type, no cyclin, ΔG = ΔH − TΔS): -6.54 ± 0.06 kcal/mol
- binding to other CDKs tested (other CDKs; KINOMEscan panel of CDKs): no apparent binding
- Kd (other CDKs; other CDKs): > 3 µM
- higher affinity for CDK11 than other CDKs (other CDKs): at least 75 fold
